ChEMBL document CHEMBL1124932, “Synthesis and antiviral activity of 9-alkoxypurines. 1. 9-(3-Hydroxypropoxy)- and 9-[3-hydroxymethyl)propoxy]purines” (J Med Chem, 1990)

Columns and labels:
[1] = system: Mus musculus; experiment: Concentration of BRL 44385 in blood was determined in female BALB/c mice at 60 min a after of dosing of […]; assay type: ADME, organism-based; conditions: in vivo, 1 h
Procedure, shortened: (§1)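 Female Balb/c mice (20 g), fasted 18 h, given a single 0.2 mmol/kg oral gavage dose in 0.1 mL 1% (carboxymethyl)cellulose. Blood drawn by cardiac puncture with heparinised syringes at 15, 60 and 180 min. Equal volumes from three mice pooled per time point. Samples deproteinised with 16% trichloroacetic acid, neutralised with NaHCO3, mixed with 0.4 M NH4OAc (pH 6.0), and analysed by HPLC.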

[2] = system: Mus musculus; experiment: Concentration of BRL 44385 in blood was determined in female BALB/c mice at 15 min a after of dosing of […]; assay type: ADME, organism-based; conditions: in vivo, 0.25 h; procedure, shortened: as §1
[3] = system: Vero; experiment: Antiviral activity in plaque reduction assay was determined against herpes simplex virus type 1 (HSV-1) in Vero cells.; assay type: functional, cell-based; conditions: Chlorocebus sabaeus
Procedure, shortened: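 Vero monolayers infected with about 50 PFU HSV-1. Compound at various concentrations, present throughout incubation. Stocks 10 mg/mL in Me2SO, diluted in culture medium. Plaques counted when clearly visible, usually 3 days.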

[4] = system: MRC5; experiment: Antiviral activity in plaque reduction assay was determined against herpes simplex virus type 2 (HSV-2) in MRC-5 cells.; assay type: functional, cell-based; conditions: Homo sapiens
Procedure, shortened: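 HSV-2 at about 50 PFU infected onto MRC-5 monolayers. Compound at various concentrations, present throughout incubation. Stocks 10 mg/mL in Me2SO, diluted in culture medium. Plaques counted when clearly visible, usually 1 day.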

[5] = system: MRC5; experiment: Antiviral activity in plaque reduction assay was determined against varicella zoster virus (VZV) in MRC-5 cells.; assay type: functional, cell-based; conditions: Homo sapiens
[6] = system: Mus musculus; experiment: Concentration of BRL 44385 in blood was determined in female BALB/c mice at 60 min after dosing of […]; assay type: ADME, organism-based; conditions: in vivo, 1 h; procedure, shortened: as §1

| SMILES | concentration [1] | concentration [2] | IC50 [3] | IC50 [4] | IC50 [5] | concentration [6] |
| --- | --- | --- | --- | --- | --- | --- |
| Nc1ncc2ncn(OCCCOC(=O)c3ccccc3)c2n1 | 4 µM | 46 µM | – | – | – | – |
| Nc1nc(O)c2ncn(OCC3COP(=O)(O)OC3)c2n1 (stereo not drawn) | – | – | 180 µM | 180 µM | 186 µM | – |
| Nc1nc(O)c2ncn(OCCCOC(=O)c3ccccc3)c2n1 | < 2 µM | < 2 µM | 8.5 µM | 6.4 µM | > 300 µM | – |
| CC(=O)OCC(COC(C)=O)COn1cnc2cnc(N)nc21 | 10 µM | 53 µM | – | – | – | – |
| CCOc1nc(N)nc2c1ncn2OCC(CO)CO | 15 µM | 37 µM | – | – | – | – |
| CC(=O)OCCCOn1cnc2c(O)nc(N)nc21 | 5 µM | 3 µM | 16 µM | 4.1 µM | 45 µM | – |
| Nc1ncc2ncn(OCC(COC(=O)c3ccccc3)COC(=O)c3ccccc3)c2n1 | – | 14 µM | – | – | – | 9 µM |
| Nc1nc(O)c2ncn(OCCCO)c2n1 | 5 µM | 8 µM | 2.1 µM | 0.71 µM | 4.4 µM | – |
| Nc1nc(O)c2ncn(OCC(CO)CO)c2n1 | 2 µM | 2 µM | 5.9 µM | 5.9 µM | 11 µM | – |
| CCOc1nc(N)nc2c1ncn2OCCCO | < 2 µM | 6 µM | – | – | – | – |
| COc1nc(N)nc2c1ncn2OCC(CO)CO | 8 µM | 7 µM | – | – | – | – |
| CCCCCC(=O)OCCCOn1cnc2cnc(N)nc21 | 4 µM | 66 µM | – | – | – | – |
| Nc1nc(N)c2ncn(OCC(CO)CO)c2n1 | < 2 µM | < 2 µM | – | – | – | – |
| Nc1nc(Cl)c2ncn(OCC(CO)CO)c2n1 | 5 µM | 11 µM | – | – | – | – |
| Nc1ncc2ncn(OCCCO)c2n1 | 3 µM | 43 µM | – | – | – | – |
| CCC(=O)OCC(COC(=O)CC)COn1cnc2cnc(N)nc21 | 12 µM | 49 µM | – | – | – | – |
| CCCCCC(=O)OCCCOn1cnc2c(O)nc(N)nc21 | 3 µM | 8 µM | 2.1 µM | 0.22 µM | 7.4 µM | – |
| CC(=O)OCCCOn1cnc2cnc(N)nc21 | 3 µM | 45 µM | – | – | – | – |
| Nc1ncc2ncn(OCC(CO)CO)c2n1 | 16 µM | 31 µM | – | – | – | – |
| CC(C)Oc1nc(N)nc2c1ncn2OCC(CO)CO | 26 µM | 29 µM | – | – | – | – |
| Nc1nc2c(ncn2COCCO)c(=O)[nH]1 [ACYCLOVIR] | – | – | 6.7 µM | 2.5 µM | – | – |
